# High-throughput results deposited in PubChem BioAssay by several laboratories.
# Only some compounds are listed: those with a hit (about 3.9% of all), similar ones and a draw of the others.
# CRFBP-R2 block: antagonists of CRF-BP/CRF-R2 complex, primary screen, cell-based, HEK293, calcium dye fluorescence, uHTS. inhibition, % at 11.8 µM. AID 588475, 2011. CRF-induced calcium fluorescence. 350,000 tested, 0.59% active;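 active = inhibition of the ligand-induced calcium signal above about 50% at the single tested concentration, limit read from the data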
# TAAR1 agonist: human TAAR1 agonists, primary screen, Fluo-8 calcium fluorescence, CHO RD-HGA16 cells; Trace amine-associated receptor 1 (Homo sapiens), Q96RJ0; vehicle wells 0%, saturating PEA agonist 100%; activation, % at 3 µM; 360,000 tested, 0.99% active;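 active = activation above the mean activation of all test compounds in the run plus 3 SD, cut at about 38% in these data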
#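 Assay system: CHO-derived RD-HGA16 cells with stable Gα16 and human TAAR1; timing: 17-24 h seeding, 75 min 37 °C dye, 30 min RT; read-out: % activation from peak over basal fluorescence ratio, DMSO-to-PEA scaled; measured by: kinetic Fluo-8 calcium fluorescence; benchmarks: low control DMSO, high control PEA (EC100); doses: 3 µM single concentration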
# TMEM16A inh: TMEM16A chloride channel inhibitors, primary screen, cell-based, HTS; Anoctamin-1 (Mus musculus), Q8BHY3; HEK293 TMEM16A/YFP iodide influx fluorescence, ionomycin; normalized B-score (activity score, 25-100; higher = stronger inhibition) at 10 µM; 310,000 tested, 1.2% active; AID 588511, 2011;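 active = ratio plate-corrected score three or more library SD toward inhibition, starting fluorescence score within five deviations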;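 also: score derived from kinetic fluorescence span divided by baseline fluorescence per well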
# Target sequence (Q8BHY3 whole entry, looked up): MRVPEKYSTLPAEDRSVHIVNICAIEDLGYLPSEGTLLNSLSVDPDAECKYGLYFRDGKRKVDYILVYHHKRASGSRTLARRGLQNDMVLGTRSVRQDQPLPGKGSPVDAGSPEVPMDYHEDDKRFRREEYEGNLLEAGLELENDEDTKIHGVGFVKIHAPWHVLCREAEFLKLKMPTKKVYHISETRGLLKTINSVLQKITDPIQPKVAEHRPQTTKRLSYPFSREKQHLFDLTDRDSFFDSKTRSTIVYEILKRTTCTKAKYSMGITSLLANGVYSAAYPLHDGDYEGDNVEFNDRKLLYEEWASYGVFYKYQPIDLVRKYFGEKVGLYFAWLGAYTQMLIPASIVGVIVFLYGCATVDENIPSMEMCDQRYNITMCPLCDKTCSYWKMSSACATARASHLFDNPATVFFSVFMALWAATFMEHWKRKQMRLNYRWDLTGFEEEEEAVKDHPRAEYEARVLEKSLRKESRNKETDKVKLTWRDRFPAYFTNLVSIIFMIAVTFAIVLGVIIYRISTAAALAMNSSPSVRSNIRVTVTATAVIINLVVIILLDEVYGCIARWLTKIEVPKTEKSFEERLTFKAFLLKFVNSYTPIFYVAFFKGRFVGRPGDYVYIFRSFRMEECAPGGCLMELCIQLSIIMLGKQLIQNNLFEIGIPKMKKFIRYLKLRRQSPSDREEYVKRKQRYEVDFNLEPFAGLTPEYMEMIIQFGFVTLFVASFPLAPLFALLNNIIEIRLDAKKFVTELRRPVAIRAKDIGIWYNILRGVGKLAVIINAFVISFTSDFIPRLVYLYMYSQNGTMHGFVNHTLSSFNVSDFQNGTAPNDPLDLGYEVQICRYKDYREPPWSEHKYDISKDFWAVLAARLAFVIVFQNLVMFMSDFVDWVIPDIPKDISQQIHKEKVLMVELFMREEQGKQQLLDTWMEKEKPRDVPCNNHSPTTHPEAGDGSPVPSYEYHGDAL
# TAAR1 antagonist: human TAAR1 antagonists, primary screen, Fluo-8 calcium fluorescence, CHO RD-HGA16 cells; antagonist; inhibition, % at 3 µM; 360,000 tested, 1.5% active; AID 624466, 2012;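 active = inhibition above a per-plate cutoff, the mean inhibition of test compounds on that plate plus 3 SD, cut at about 49% in these data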;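 also: 0% = DMSO plus EC80 beta-PEA response and 100% = DMSO alone without agonist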
#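 test system = CHO RD-HGA16 cells bearing hTAAR1 | replication = singlicate | controls = DMSO-only wells and EC80 β-PEA-stimulated wells | reagent = EC80 β-phenethylamine stimulus | read-out basis = percent inhibition of PEA-evoked calcium signal, max/basal emission ratio | schedule = seeding 17-24 h prior, 75-min 37 °C, 30-min RT dye loading | signal = kinetic Fluo-8 calcium fluorescence measurement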
# CRFBP-R2 agonist: agonists of CRF-BP/CRF-R2 complex, primary screen, cell-based, HEK293, calcium dye fluorescence, uHTS; activation, % at 13.2 µM; CRF-binding protein / CRF receptor 2 complex (human); AID 588473, 2011; calcium dye fluorescence (FLIPR); percent of saturating CRF peptide response; 350,000 tested, 0.46% active;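 active = activation of at least 50%, plus an integration ratio under a set limit after plate pattern correction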;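 also: plate controls were neutral control wells without compound for no effect and CRF at EC100 for full effect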
# TMEM16A act: TMEM16A chloride channel activators or potentiators, primary screen, cell-based, HTS | Anoctamin-1 (Mus musculus), Q8BHY3 | HEK293 TMEM16A/YFP-H148Q/I152L, iodide quench fluorescence; active compounds read low | B-score at 10 µM | 340,000 tested, 0.3% active;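 active = fluorescence-ratio B-score plate-corrected deviation score at least 3 library SD below zero, with starting fluorescence score within 5 deviations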;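 also: channel opened by trigger with iodide after compound preincubation; score built on the fluorescence ratio of max minus min over baseline; more negative score means more quench and so TMEM16A activation or potentiation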
# TAAR1 ag confirm: human TAAR1 agonists, retest of hits, confirmation, Fluo-8 calcium fluorescence, CHO RD-HGA16 cells; 2,400 tested, 82% active; scaled: DMSO 0%, maximal phenethylamine 100%; activation, % at 3 µM; shares compounds with TAAR1 agonist;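 active = activation above a cutoff set at the run's mean compound activation plus 3 SD, cut at about 39% in these data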
# Ga16 nonsel ag: nonselective calcium mobilization agonists, CHO-Ga16 cells, counter-screen for hTAAR1 agonist project, cell-based, fluorescence, CHO-Ga16 parental line | 2,400 tested, 50% active | shares compounds with TAAR1 agonist | Fluo-8 calcium fluorescence; normalized to maximal ATP response, DMSO zero | AID 651787, 2012 | activation, % at 3 µM;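 active = activation above the run cutoff, the mean activation over all tested wells plus 3 SD, cut at about 12% in these data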;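 also: 0% = DMSO wells and 100% = maximal ATP response on the peak over basal ratio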
# TAAR1 desensitize: TAAR1 desensitization by agonist hits, confirmation, counter-screen for TAAR1 agonist project, cell-based, fluorescence, tachyphylaxis | shares compounds with TAAR1 agonist | CHO RD-HGA16 hTAAR1, Fluo-8 calcium, beta-PEA response inhibition | inhibition, % at 3 µM | 2,400 tested, 46% active | AID 651951, 2012;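 active = inhibition above the run cutoff, the mean inhibition of all test compounds plus 3 SD, cut at about 49% in these data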;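 also: beta-PEA stimulus applied at its EC80; loss of beta-PEA calcium signal after compound pretreatment read as receptor desensitization; 0% = DMSO with beta-PEA at EC80 and 100% = DMSO alone without agonist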
# Ga16 antag count: inhibition of ATP-evoked calcium response in CHO-Ga16 cells, counter-screen for TAAR1 agonist project, cell-based, fluorescence; inhibition, % at 3 µM; shares compounds with TAAR1 agonist; CHO-Ga16 ATP-induced calcium, Fluo-8 fluorescence; 2,400 tested, 39% active;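 active = inhibition above the plate's mean compound inhibition plus 3 SD, computed per plate, cut at about 22% in these data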;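 also: 0% = EC80 ATP with DMSO and 100% = DMSO wells without ATP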
# * marks the source's active call; other numbers are inactive results; i = inactive; x = no result given.
SMILES,CRFBP-R2 block,TAAR1 agonist,TMEM16A inh,TAAR1 antagonist,CRFBP-R2 agonist,TMEM16A act,TAAR1 ag confirm,Ga16 nonsel ag,TAAR1 desensitize,Ga16 antag count
Cc1ccc(S(=O)(=O)N2CCC(=O)CC2)cc1,16,2,i,-1,0,i,x,x,x,x
Cc1ccccc1S(=O)(=O)Cc1ccc(C(=O)NC(C)c2ccc3c(c2)OCCO3)o1 (stereo unspecified),-11,8,i,36,0,i,x,x,x,x
CC12CN3CC(C)(CN(C1)C3c1ccc3c(c1)OCO3)C2O (stereo unspecified),38,3,i,-42,-1,i,x,x,x,x
Cc1ccc(C(=O)NNC(=S)NC(=O)c2ccc(Cl)cc2Cl)cc1,-46,172*,100*,108*,156*,i,161*,123*,107*,101*
O=C(NCc1ccco1)c1sc(=S)n2c1[nH]c(=O)c1ccccc12,27,75*,100*,36,55*,i,38*,23*,15,17
COc1cccc(CNC(=O)c2ccc(NC(=O)C3=CSCCO3)cc2)c1,0,2,i,-6,-1,i,x,x,x,x
NC(=O)c1c(NC(=O)CSc2nc3c(c(C(F)(F)F)n2)CCc2ccccc2-3)sc2c1CCCC2,-15,x,i,x,2,i,x,x,x,x
CCOC(=O)c1c(NC(C)=O)sc2c1CCN(Cc1ccccc1)C2,-24,5,i,6,27,i,x,x,x,x
O=C(N[C@H](C(=O)N1CCC[C@H]1C(=O)NCCc1ccccc1Cl)C1CCCCC1)C1CC1,x,46*,x,34,x,x,73*,1,78*,6
CCN1C(=O)C(CC(=O)Nc2ccc(OC)cc2)N(Cc2ccc(OC)c(OC)c2)C1=S (stereo unspecified),-8,9,i,-29,1,i,x,x,x,x
Cc1ccc(C(=O)N(Cc2nc(-c3ccc(C)cc3)no2)C(C)C)cc1,10,-3,i,-32,2,i,x,x,x,x
C=CCN=C1NC(c2ccc(Cl)cc2)C(C(=O)OC)=C(C)N1Cc1cccc(C(F)(F)F)c1 (stereo unspecified),x,65*,x,75*,x,x,76*,47*,89*,72*
CC(=O)c1ccc(N2CCN(C(=O)c3ccc(Cn4c(=S)[nH]c5ccc(N6CCOCC6)cc5c4=O)cc3)CC2)cc1,-4,53*,i,-10,3,i,0,6,2,10
CCOc1ccc(-c2c(C(=O)N/N=C(\C)c3ccco3)nnn2-c2nonc2N)cc1,-32,115*,i,1,-1,i,101*,67*,18,9
N#CC1(NC(=O)CSc2nnc(C3CC3)n2N)CCCCC1,0,1,x,-1,-1,x,x,x,x,x
CC1CCCCC1NC(=O)CSc1nnc(-c2ccco2)n1N (stereo unspecified),5,73*,x,24,-1,x,15,3,-5,3
CCC1(c2ccccc2)NC(=O)N(CC(=O)Nc2ccccc2N2CCCCC2)C1=O (stereo unspecified),-101,70*,i,52*,10,i,78*,45*,63*,30*
C[C@H](CO)N1C[C@H](C)[C@@H](CN(C)C(=O)Cc2ccccc2)OCCCC[C@H](C)Oc2ccc(NC(=O)NC3CCCCC3)cc2C1=O,-3,-1,x,-2,4,x,x,x,x,x
O=C(NNC(=S)NC(=O)c1ccccc1Cl)c1cccc([N+](=O)[O-])c1,36,92*,i,34,65*,i,57*,43*,22,22*
CC1(C)Cc2c(sc(/N=C/N3CCCCCC3)c2C#N)C(C)(C)N1,-16,9,i,4,4,i,x,x,x,x
CN(C)c1ccc(Nc2nc(N)c3ccccc3n2)cc1,-10,23,i,2,2,i,x,x,x,x
c1ccc2c(-c3ccc(OCCN4CCCCC4)cc3)c(-c3ccsc3)sc2c1,-11,47*,x,44,4,i,49*,25*,51*,43*
COc1ccc(/C=C2\Oc3cc(OCC(=O)N4CC(O)C[C@H]4C(=O)O)ccc3C2=O)cc1OC (stereo partly specified),4,1,i,-20,3,i,x,x,x,x
O=C(Cc1n[nH]c(=O)[nH]c1=O)N/N=C/c1ccccc1O,11,x,i,x,-1,i,x,3,x,14
O=C(Nc1n[nH]c(=S)s1)c1ccc2ccccc2c1,-16,57*,i,20,-1,i,42*,20*,2,5
Cc1ccc(C(=O)N2CCN(CCNC(=O)C(=O)NCc3ccc(Cl)cc3)CC2)cc1,5,0,i,-15,-1,i,x,x,x,x
COc1ccc(C2CCCN2C(=S)Nc2ccc(C)c(C)c2)cc1OC (stereo unspecified),33,-5,i,11,-1,i,x,x,x,x
O=C(Cn1cnc([N+](=O)[O-])n1)N/N=C/c1ccccc1O,-6,53*,i,4,0,i,69*,5,24,-1
CCOC(=O)C1CCCN(CC(=O)Nc2cc(C)cc(C)c2)C1 (stereo unspecified),11,0,i,-5,-5,i,x,x,x,x
CCOc1ccc(C=NCC(O)c2ccccc2)cc1 (stereo unspecified),-5,94*,i,76*,2,i,106*,1,88*,-1
